IDH1 R132H inh: inhibitors of IDH1 R132H reductase, primary screen, biochemical, plate reader, single point. AID 624101, 2012. diaphorase/resazurin fluorescence, 60 min. inhibition, % at 10 µM. 70,000 compounds, 0.18% hits; in the data active = inhibition above about 34%; inconclusive = no clear call, values can overlap the other calls; inactive = below about 11%;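 note: 0% = DMSO and 100% = no enzyme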
Target sequence (O75874 whole entry R132H): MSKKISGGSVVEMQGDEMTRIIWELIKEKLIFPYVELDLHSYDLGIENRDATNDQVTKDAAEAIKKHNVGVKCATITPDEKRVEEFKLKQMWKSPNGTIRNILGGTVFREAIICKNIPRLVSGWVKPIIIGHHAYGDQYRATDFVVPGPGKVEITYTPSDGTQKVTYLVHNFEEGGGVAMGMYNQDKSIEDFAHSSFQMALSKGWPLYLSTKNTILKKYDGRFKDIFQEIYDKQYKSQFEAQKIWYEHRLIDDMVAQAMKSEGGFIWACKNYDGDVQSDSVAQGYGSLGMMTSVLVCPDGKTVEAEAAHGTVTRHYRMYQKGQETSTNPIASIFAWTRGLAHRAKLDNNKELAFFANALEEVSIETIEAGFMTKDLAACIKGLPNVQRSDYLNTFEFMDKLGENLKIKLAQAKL
GASC1 inh: inhibitors of GASC-1 (KDM4C) histone demethylase, primary screen, biochemical, single concentration HTS | Lysine-specific demethylase 4C (Homo sapiens), Q9H3R0 | 96,000 compounds, 0.15% hits | GST-KDM4C 2-372, H3K9me3 peptide, LANCE TR-FRET | inhibition, % at 12.5 µM;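 active = mean replicate inhibition above about 25%, with at least 55% of replicates also reaching it, limit read from the data, passing the limit was not always enough; inconclusive = only one of those two conditions met; inactive = neither condition met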
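Assay system: GST-GASC-1 enzyme fragment 2-372 | Amount: 10 nM enzyme | Medium: HEPES buffer, pH 7.5, plus ascorbate | Reagent: H3K9me3 peptide substrate, Fe(II), 2-oxoglutarate | Doses: Single-point compound screen | Incubation: 30 min demethylation and 1 h detection at room temperature | Measured by: LANCE TR-FRET, excitation 340 nm, emissions 618 and 671 nm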
T cruzi growth-1: T. cruzi intracellular proliferation inhibitors, primary screen, cell-based, beta-gal Tulahuen parasites, NIH3T3 host, luminescence; T. cruzi beta-gal in NIH3T3, GalScreen luminescence, 90 h; inhibition, % at 8.34 µM; 77,000 compounds, 5.9% hits;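 active = mean inhibition above about 93%, with at least 55% of replicates each passing it, limit read from the data, passing the limit was not always enough; inconclusive = only one of those two conditions holds; inactive = neither condition holds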
Pf Dd2 inh: P. falciparum Dd2 growth inhibitors, primary screen, SYBR Green fluorescence, single dose replicates; 72 h; stronger effect = lower value; activity change, % at 10 µM; 94,000 compounds, 2.3% hits; AID 1159554, 2015; in the data active = activity change below about -80%; inconclusive = no clear call, values can overlap the other calls
T cruzi growth-2: T. cruzi intracellular proliferation inhibitors, confirmation, cell-based, NIH3T3 host, beta-gal parasite, luminescence, cherry-pick; inhibition, % at 8.35 µM; AID 651739, 2012; T. cruzi beta-gal in NIH3T3, GalScreen luminescence, 90 h; 5,600 compounds, 72% hits; shares compounds with T cruzi growth-1;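 active = mean replicate inhibition above about 95% and at least 55% of replicates individually reaching it, limit read from the data; inconclusive = only one of the two criteria is met; inactive = neither criterion is met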
T cruzi growth-3: inhibitors of intracellular T. cruzi replication, confirmation, NIH3T3 host cells, beta-gal parasites, cherry-pick, set 2; shares compounds with T cruzi growth-1; T. cruzi beta-gal in NIH3T3, GalScreen luminescence, 90 h; inhibition, % at 2.09 µM; 5,600 compounds, 21% hits;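 active = mean inhibition above about 95%, with at least 55% of replicates also reaching it, limit read from the data; inconclusive = meets just one of the two conditions; inactive = meets neither condition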;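 note: plate controls were neutral control median for no effect and positive control median for full effect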
3T3 cytotox: cytotoxicity in mouse NIH/3T3 fibroblasts, confirmation, cytotoxicity control for T. cruzi proliferation inhibitor project, cell-based, cherry-pick, single point; shares compounds with T cruzi growth-1; NIH/3T3 viability, CellTiter-Glo ATP luminescence, 90 h; 5,600 compounds, 14% hits; cytotoxicity (signal decrease), % at 8.35 µM;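 active = mean signal decrease across replicates above about 35% based on untreated-well scatter, with enough replicates individually passing, limit read from the data; inconclusive = no rule stated though some were filed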;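 note: 0% = median of neutral control wells and 100% = median of positive control wells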
NIH3T3 tox 2: NIH/3T3 fibroblast cytotoxicity, confirmation, cytotoxicity control, cell-based, cherry-pick, single point, set 2; shares compounds with T cruzi growth-1; NIH/3T3 viability, CellTiter-Glo ATP luminescence, 90 h; inhibition, % at 24.9 µM; 5,600 compounds, 56% hits; AID 651744, 2012;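 active = mean loss of cell viability signal at or above a set limit, and enough replicates individually reaching it; inconclusive = meets only the mean limit or only the replicate share; inactive = meets neither condition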;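 note: 0% = median of neutral control wells and 100% = median of positive control wells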
* marks the source's active call; other numbers are inactive results; ? = inconclusive; . = no result shown; ! = not active in a repeat. Rows were chosen to be rich in hits. Some 5.9% of all compounds tested hit in one or more screens of this group.

SMILES | IDH1 R132H inh | GASC1 inh | T cruzi growth-1 | Pf Dd2 inh | T cruzi growth-2 | T cruzi growth-3 | 3T3 cytotox | NIH3T3 tox 2
Cc1cccc(-c2ccc([C@@H]3[C@@H](CO)N4CCCCN(CCC(F)(F)F)C[C@@H]34)cc2)c1 | . | -2 | 93 | -22 | . | . | . | .
CN1C(=O)c2cc(NC(=O)C3CC3)ccc2OC[C@@H]2O[C@H](CC(=O)NCCN3CCCC3)CC[C@@H]21 | . | 0 | ? | 2 | 72 | 88 | 7 | -6
C[C@@H]1CN([C@@H](C)CO)C(=O)c2cc(C#CCC3CCCC3)cnc2O[C@H]1CN(C)C(=O)CC1CC1 | 0 | -2 | 100* | -33 | ? | 48 | 21 | 39*
C[C@H](CO)N1C[C@H](C)[C@H](CN(C)C(=O)c2cccc(F)c2)Oc2cc(-c3ccncc3)ccc2S1(=O)=O | 6 | 0 | 109* | -43 | 89 | 80 | 3 | 28
C[C@@H]1CN([C@H](C)CO)S(=O)(=O)c2ccc(C#CC3CC3)cc2O[C@@H]1CN(C)C(=O)c1ccccc1 | 0 | -2 | ? | -39 | 106* | 63 | 33 | 51*
Cc1ccc(-c2ccc3c(c2)O[C@H](CN(C)Cc2cccnc2)[C@H](C)CN([C@@H](C)CO)S3(=O)=O)cc1 | 4 | -1 | 108* | -39 | 97* | 80 | 46* | 95*
COc1ccc(NC(=O)Nc2ccc3c(c2)C(=O)N([C@@H](C)CO)C[C@@H](C)[C@@H](CN(C)Cc2ccc(-c4ccccc4)cc2)O3)cc1 | 2 | -3 | 100* | 21 | 104* | 108* | 55* | 84*
CN(C)C(=O)[C@@H]1[C@@H](CO)[C@@H]2Cn3c(ccc(-c4cccc(F)c4)c3=O)[C@H]1N2CCc1ccccc1 | . | 0 | 16 | 4 | . | . | . | .
C[C@@H]1CN([C@H](C)CO)C(=O)c2cc(NC(=O)CCC(F)(F)F)ccc2O[C@H]1CN(C)CC1CCCCC1 | 3 | 0 | 101* | 11 | -27 | -36 | -21 | -5
CN1c2ccc(C#Cc3cccnc3)cc2[C@@H]2[C@@H](CCN2C(=O)c2cccc(F)c2)[C@@H]1CO | . | 20 | 109* | -36 | 107* | 45 | 31 | 31*
O=C(O)CC(C(=O)Nc1ccc(Cl)cc1)N1CCCCC1 (stereo unspecified) | 0 | . | . | . | . | . | . | .
C/C=C/c1ccc([C@H]2[C@@H](CO)N3CCCCN(S(=O)(=O)c4ccc(F)cc4)C[C@H]23)cc1 | . | -2 | ? | -71 | 108* | 39 | 12 | 103*
CC(C)C#Cc1ccc2c(c1)O[C@H](CN(C)Cc1cccnc1)[C@H](C)CN([C@@H](C)CO)S2(=O)=O | 2 | 2 | 104* | -28 | 98* | 56 | ? | 65*
C[C@H](CO)N1C[C@H](C)[C@H](CN(C)C(=O)Nc2ccc3c(c2)OCO3)OCCCC[C@H](C)Oc2ccc(NC(=O)Nc3ccc(C(F)(F)F)cc3)cc2C1=O | 0 | -2 | 98* | -60 | 101* | 110* | -11 | 0
Cc1ccc(-c2ccc([C@H]3[C@H](CO)N4CCCCN(C(=O)c5ccc(F)cc5)C[C@@H]34)cc2)cc1 | . | -1 | 103* | 4 | ? | 41 | 22 | 106*
C[C@@H]1CCCCO[C@@H](CN(C)C(=O)CCC(F)(F)F)[C@@H](C)CN([C@H](C)CO)C(=O)c2cc(N(C)C)ccc2O1 | -3 | 2 | 99*! | -14 | 61 | 10 | 1 | -52
O=C(c1cccc(F)c1)N1CCCCN2[C@H](CO)[C@H](c3ccc(C#CC4(O)CCCC4)cc3)[C@@H]2C1 | . | 0 | ? | 3 | 109* | 76 | 25 | 11
CC(C)C#Cc1ccc([C@H]2[C@H](CO)N3CCCCN(S(=O)(=O)Cc4ccccc4)C[C@@H]23)cc1 | . | 0 | 109* | -17 | 106* | 66 | 20 | 104*
CCC(=O)N1CCCCN2[C@H](CO)[C@H](c3ccc(/C=C/c4ccccc4)cc3)[C@@H]2C1 | . | -4 | 113* | 20 | 108* | 82 | 48* | 45*
Cc1cc(C)c(C)c(OCC(=O)NCc2cccnc2)c1 | 4 | . | . | . | . | . | . | .
C[C@@H]1CN([C@@H](C)CO)S(=O)(=O)c2ccc(Br)cc2O[C@@H]1CN(C)S(=O)(=O)c1ccccc1 | 0 | 1 | . | 8 | . | . | . | .
Cc1ccc(S(=O)(=O)N(C)CC(=O)Nc2ccccc2Sc2ccccc2)cc1 | 0 | . | . | . | . | . | . | .
C[C@H]1CN([C@@H](C)CO)C(=O)Cc2cc(NS(C)(=O)=O)ccc2O[C@@H]1CN(C)Cc1ccc(Cl)c(Cl)c1 | -3 | 2 | 70 | -32 | . | . | . | .
CN(C)c1ccc2c(c1)[C@H]1C[C@@H](CC(=O)N3CCc4ccccc4C3)O[C@@H](CO)[C@H]1O2 | -2 | 5 | 45 | -47 | . | . | . | .
COC(=O)c1ccccc1NC(=O)COc1ccc2ccccc2c1Br | -1 | . | . | . | . | . | . | .
SMILES | IDH1 R132H inh | GASC1 inh | T cruzi growth-1 | Pf Dd2 inh | T cruzi growth-2 | T cruzi growth-3 | 3T3 cytotox | NIH3T3 tox 2
CCC(=O)N1CCCCN2[C@H](CO)[C@H](c3ccc(-c4cccc(C(=O)N(C)C)c4)cc3)[C@H]2C1 | . | 0 | 101* | 18 | 77 | 16 | -11 | 19
CCOC(=O)c1c(NC(=O)C23CCC(C)(C(=O)O2)C3(C)C)sc2c1CCCC2 (stereo unspecified) | 0 | . | . | . | . | . | . | .
CC(=O)O[C@]1(C(C)=O)CC[C@H]2[C@@H]3C=C(Cl)C4=CC(=O)C5CC5[C@]4(C)[C@H]3CC[C@@]21C (stereo partly specified) | 0 | . | . | . | . | . | . | .
C[C@H]1CN([C@@H](C)CO)C(=O)c2c(c3ccccc3n2C)-c2ccccc2CO[C@H]1CN(C)C(=O)Nc1ccc2c(c1)OCO2 | . | -1 | 72 | -63 | . | . | . | .
CC(C)NC(=O)N1[C@H](C#N)[C@H](c2ccc(C#CC3CCCC3)cc2)[C@H]1CO | . | 0 | 102* | -69 | 103* | 101* | -9 | 4
O=C(Nc1cc(F)ccc1F)N1CCCCN2[C@H](C1)[C@H](c1ccc(C3=CCCCC3)cc1)[C@@H]2CO | . | 0 | 78 | 6 | . | . | . | .
C[C@@H]1CN([C@@H](C)CO)C(=O)c2cc(NC(=O)Nc3ccc(C(F)(F)F)cc3)ccc2O[C@@H](C)CCCCO[C@H]1CN(C)Cc1ccc2c(c1)OCO2 | . | 1 | ? | -70 | 100* | 112* | 21 | 105*
Cc1ccc(-c2ccc([C@H]3[C@H](CO)N4CCCCN(S(=O)(=O)c5ccccc5C)C[C@@H]34)cc2)cc1 | . | 0 | 75 | -48 | . | . | . | .
